Common to all, as to format: cell-based, human
The subject of assay [1] is SIRT3 depleted HBL1 cells. Kind of assay: Rescue of proliferation arrest caused by SIRT3 depletion. The settings on record: HBL1, Figure S5D.
Assay [2] concerns SIRT3 depleted OCI-LY1 cells. The assay is described as above. The note with it: OCI-LY1, Figure S5C.
Assay [3] concerns DLBCL cells with SIRT3 shRNA. Kind of assay: Rescue of autophagy. The note with it: DMKG 4 mM for 3-4 hr. An outline of the steps: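 DLBCL cells carrying SIRT3 or control shRNA were incubated with test compound (4 mM) for 3-4 hr, then collected for Western blot with LC3 and SIRT3 antibodies. Detection used a peroxidase-conjugated secondary antibody and enhanced chemiluminescence. LC3II/LC3I ratios were obtained by densitometry and normalized to control cells.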

In assay [4] the test system is SIRT3 depleted Karpas 422 cells. The experiment in a line: Rescue of proliferation arrest caused by SIRT3 depletion. The note with it: Karpas 422, 4-day exposure. The procedure, abridged: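 Karpas 422 cells were infected with YFP-carrying lentivirus bearing SIRT3 or control shRNA and exposed for 4 days to test compounds, alone or combined. Viable YFP+ (transduced) and YFP− (non-transduced) populations were quantified by flow cytometry. Abundance was normalized to the first time point.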

Consider `COC(=O)C(C)=O` [MP, methyl-pyruvate], for which the “Rescue of proliferation arrest caused by SIRT3 depletion” value in assay [1] is “required both DMKG and MP”.
On to `COC(=O)CCC(=O)C(=O)OC` [DMKG, dimethyl-αKG], for which the “Rescue of proliferation arrest caused by SIRT3 depletion” value in assay [1] was “required both DMKG and MP”; in assay [2], “DMKG alone rescued”; in assay [4] it was “DMKG alone rescued”. In assay [3], the “Rescue of LC3II/LC3I ratios (autophagy) after SIRT3 depletion” value was “rescued LC3II/LC3I ratios”.

These data come from paper PMC7534582 (Cancer cell, 2019).
